Data on 96 molecules can be found in ChEMBL document CHEMBL4513216, “Probing the Open Global Health Chemical Diversity Library for Multistage-Active Starting Points for Next-Generation Antimalarials” (ACS Infect Dis, 2020).

The nature of the series: Toxicity liver stage against HepG2, at 10uM. In kind it is cell-based. The arrangement: test concentration 10 uM, cell line HepG2-A16-CD81EGFP. The conditions noted are these: human, HepG2-A16-CD81EGFP cells; read-out: INHIBITION
The method in brief: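 Uninfected HepG2-A16-CD81EGFP cells, 3 × 10^3 per well, 1536-well, plated on prespotted compound at 10 μM final, parasite-free screening media added to match infected plates; puromycin 10 μM positive, DMSO 0.5% negative; run in parallel with 48 h PbLuc assay at 37 °C, 5% CO2; viability by CellTiter-Glo luminescence, normalized to controls.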
As to `CC(NC(=O)c1cccs1)C(=O)NS(=O)(=O)c1cccc(C#N)c1` (stereo unspecified), the cytotoxicity at 10 µM is -7.23%. With `CC(C)N1CCCC(Cc2nccnc2Cl)C1` (stereo unspecified) the figure was -3.22%; with `COc1cc(CCNC(=O)NCCC2CCCO2)ccc1C` (stereo unspecified), 9.92%; with `Cc1c[nH]c(CN(C)C(C(=O)O)c2c(F)cccc2Cl)n1` (stereo unspecified), -41.7%. With `COCCCN(C)[C@@H]1c2ccccc2C2(CCNCC2)[C@H]1O` the figure was 1.73%; with `COc1cccc(CC(C)NCC(=O)Nc2ccccc2C)c1` (stereo unspecified), -1.62%. The value for `CCN1CCC2(CC1)C(=O)N(c1ccc(C)nc1)CCN2CC(C)C` was 16.4%.

Turning to `Cn1cc(C2CCCN2C(=O)Cc2n[nH]c3ccccc23)cn1` (stereo unspecified), the cytotoxicity at 10 µM amounted to 2.56%. With `COCC1CN(Cc2cccnc2OC)Cc2cnn(C)c21` (stereo unspecified) the figure was 2.69%. Regarding `CC(C)NC(=O)N1CCc2c(CNc3ncccn3)cncc2C1`, the cytotoxicity at 10 µM was 5.83%.

With `COCCCN1CCCN(C(C)c2nc(C3CC3)no2)CC1` (stereo unspecified), the cytotoxicity at 10 µM is -8.77%. With `CC(C)CC(CC(C)C)NC(=O)c1ccn(C)c(=O)c1`, the cytotoxicity at 10 µM was -0.717%. With `Cc1ncsc1CCN(C)C(=O)CN1CCCCC1=O` the figure was -14.8%; with `Cc1ccnc(NS(=O)(=O)c2cc(C(N)=O)n(C)c2)c1`, 0.814%; with `CC(O)CN1CCN(C(=O)c2cc3ccccc3c(=O)[nH]2)CC1` (stereo unspecified), -2.64%. For the molecule `CCC1CCCCN1C(=O)CCn1cnc2sccc2c1=O` (stereo unspecified), the cytotoxicity at 10 µM is -9.79%. The value for `O=C(Cn1cc(I)cn1)N1CCOCC1` was -10.2%; that for `CCn1nc2c(cc1=O)CN(Cc1nc3ccccc3c(=O)[nH]1)CC2` was -4.71%. The value for `Nc1nccnc1C1CN(C(=O)c2ccnnc2)CCO1` (stereo unspecified) was 9.48%; that for `CCOc1cccc(CNc2ccccc2OC)c1O` was 0.142%; that for `c1ccc(-n2cncn2)c(CNCCn2cccn2)c1` was -4.29%.

For the molecule `Cc1cc(Cl)c(C)c(S(=O)(=O)N2CCN(Cc3ccccn3)CC2)c1Cl`, the cytotoxicity at 10 µM was -7.06%. With `CC(C)C(=O)NC1COC2(CCN(C(=O)c3ccc[nH]3)CC2)C1` (stereo unspecified) the figure was 6.15%; with `CN(CCc1ccncc1)C(=O)c1sccc1OC(F)F`, -9.32%. The value for `CCn1nc(C)c2nc(C(C)C)nc(NCCc3ccc(O)cc3)c21` was 18.1%; that for `CC[C@@]1(O)CCN(CCCOc2ccc(C(N)=O)cc2)C[C@H]1O` was -5.03%. With `CCS(=O)(=O)CCN1CCC(N(C)Cc2ncc(C)o2)C1` (stereo unspecified) the figure was 1.75%; with `CC(=O)N1CCCC1c1nc(CN(C)C(=O)C(C)C)cc(N(C)C)n1` (stereo unspecified), -2.62%; with `COc1cc(CCC(=O)N2CCC(c3cc4ncc(C)nc4[nH]3)C2)on1` (stereo unspecified), 1.92%.

As for `Cc1ncsc1C(=O)Nc1cccc(OCC(F)F)n1`, the cytotoxicity at 10 µM was -1.4%. With `CCn1nc(C)c2nnn(CC(=O)Nc3ccc(C)c(C)c3)c(=O)c21` the figure was 5.75%; with `CO[C@H]1CC[C@H]2[C@H]1OCCN2Cc1ccc(F)c(F)c1`, 22.3%; with `O=C(NCC1CC1)c1cc(Cl)c2c(c1)OCCCO2`, 0.344%.

As for `Cn1nc(CNC(=O)NCc2ccc(Cl)cc2)c2c1CCOC2`, the cytotoxicity at 10 µM stood at 2.81%. On to `COc1cnc(C2(O)CCN(C(=O)c3cccnc3)CC2)c(OC)n1`, for which the cytotoxicity at 10 µM was determined as 0.41%. The value for `CC(C)Oc1cccc2c1c(NC(=O)CN(C)C)nn2CC(F)(F)F` was -9.69%. With `CN1CCN(c2ccc(NC(=O)c3ccoc3)c(C(F)(F)F)c2)CC1` the figure was -4.1%; with `CCCS(=O)(=O)N1CCOC2(CCCN(c3ccc(C)nn3)C2)C1` (stereo unspecified), 2.08%; with `C[C@@H]1CN(S(=O)(=O)N2CCOCC2)C[C@@]1(O)C1CC1`, 5.91%. As to `O=C1CCC2(CCCO2)CCN1Cc1noc(C2CCCC2)n1` (stereo unspecified), the cytotoxicity at 10 µM came to 4.24%.

On to `COc1ccc(CN2CCn3cc(CN4CCCCC4)nc3C2)cc1`, for which the cytotoxicity at 10 µM amounted to 4.7%. The value for `Cc1nc(C)n(CC2CCCN(Cc3ccc(F)cc3C#N)C2)n1` (stereo unspecified) was -10.8%. The value for `Cc1csc(C2CCCN(C(=O)c3c[nH]c(C)n3)C2)n1` (stereo unspecified) was -17%; that for `O=C(c1cc(C2CC2)on1)N1C[C@H]2CC[C@](O)(c3ccc(F)cc3)[C@H]2C1` was 3.94%; that for `CNC(=O)Cc1noc(Cc2ccc3c(c2)CCCC3)n1` was -14.1%. With `CC(C)(C)c1cn2c(n1)C(CNCc1cnn3ccccc13)CCC2` (stereo unspecified) the figure was -13.4%; with `CCCN1CCC(N2CCN(c3cccc(C)n3)CC2)CC1`, -10.8%. Take `Cc1noc(C)c1CN1C[C@@H](C(=O)O)[C@H](c2ccccn2)C1`: the cytotoxicity at 10 µM is -6.9%. Turning to `CC[C@@H]1N(C)CCC[C@]12CCC(=O)N2Cc1ccncc1`, the cytotoxicity at 10 µM amounted to 3.67%. As to `COc1cc2cc(C(=O)O)n(C)c2cc1OC`, the cytotoxicity at 10 µM was determined as 1.03%.

As for `CN(Cc1nncn1C)C(=O)c1cc(COc2ccccc2)[nH]n1`, the cytotoxicity at 10 µM stood at 9.23%. The value for `NS(=O)(=O)c1ccc(N2CCN(CCCc3cn[nH]c3)CC2)cc1` was -145%. With `COc1ccnc(NC2CCN(CC(=O)Nc3ccccc3)CC2)n1` the figure was -11%; with `O=C1OCCN1CCNCC1(O)CCCN(CCC2CCCCC2)C1=O` (stereo unspecified), -0.615%. Turning to `CC(C)c1cc(C(=O)N2CC[C@@H](c3ccc4c(c3)OCO4)[C@H](O)C2)[nH]n1`, the cytotoxicity at 10 µM amounted to 3.29%. The value for `CCN(CC)C(=O)c1ccn(COc2cccc(Cl)c2Cl)n1` was 49.4%; that for `COc1ccc2[nH]cc(-c3ccnc(NC4CCCC4)n3)c2c1` was -6.33%; that for `Cc1sc(C(=O)O)cc1S(=O)(=O)Nc1c(F)cccc1-n1cccn1` was -1.37%. With `CNC(=O)[C@H]1C[C@@H]2CN(C(=O)c3ccc(C)o3)C[C@@H]2N1S(C)(=O)=O` the figure was -2.33%; with `CC(C)CC(NCc1ccsc1)c1ccccn1` (stereo unspecified), -2.56%; with `CCc1nnc(CN2CCC(N3CCN(CC)C3=O)CC2)o1`, 1.52%. With `CN(C)c1cc2c(nn1)CCN(C(=O)Cc1noc3ccccc13)C2` the figure was -10.7%; with `CCc1cccc(OCCn2cccc(C#N)c2=O)c1`, 9.04%.

Consider `Cc1cnn(CCC(=O)N2CCCC(c3noc(C)n3)C2)c1` (stereo unspecified), for which the cytotoxicity at 10 µM was -3.98%. Consider `c1cc(CN2CCN(Cc3cscn3)CC2)cs1`, for which the cytotoxicity at 10 µM is 2.45%. The value for `CC(C)[C@@H]1CN(C(=O)CCc2ccc(F)cc2)C[C@H]1C(=O)O` was -3.97%; that for `O=C(Nc1nc2c(s1)CN(S(=O)(=O)C1CC1)CC2)c1cccc(Cl)c1` was 1.55%. The value for `CN(Cc1cc2n(n1)CCNC2)Cc1n[nH]c2c1CCC2` was 5.04%; that for `CCc1ccccc1NC(=O)c1cccc(N(C)S(C)(=O)=O)c1C` was -4.68%. The value for `Cc1ccc2[nH]c(C(=O)NCCCn3ccnn3)c(C)c2c1` was 5.36%. As to `CC(SCc1ccc(Br)c2cccnc12)C(N)=O` (stereo unspecified), the cytotoxicity at 10 µM amounted to 1.67%. The value for `Cc1ccc([C@@]2(O)CC[C@@H]3CN(S(=O)(=O)C(C)C)C[C@@H]32)cc1` was -38.9%. As for `Cc1nc(C)c(C(=O)NCCNc2cc(N3CCCC3)ncn2)s1`, the cytotoxicity at 10 µM is -73.4%. For the molecule `CC(C)(NS(C)(=O)=O)c1nc(-c2ccc(F)cc2Cl)no1`, the cytotoxicity at 10 µM worked out at 4.98%. With `Cn1nc(C(=O)NCCc2ccc(OC3CCCC3)cc2)ccc1=O` the figure was -2.61%. With `O=C(NCCc1ccccc1F)NCC(O)c1cccc(F)c1` (stereo unspecified) the figure was -6.23%; with `Oc1cc(CCC2CCCCN2)cc(-c2ccncc2)c1` (stereo unspecified), -12.7%.

For the molecule `CCN1C(=O)CCC12CCCN(Cc1nccs1)CC2` (stereo unspecified), the cytotoxicity at 10 µM was -0.413%. In the case of `CN(C)CCN1CCO[C@@H]2CN(C(=O)Cc3ccsc3)CC[C@@H]2C1`, the cytotoxicity at 10 µM is -119%. With `Cc1ccc([C@H]2CN(C(=O)C3CCC3)C[C@@H]2N)o1` the figure was 7.95%. The value for `O=C(CO)N1CCN(S(=O)(=O)CCCF)CC1` was -0.655%. The value for `O=C1NCCCCC1SCc1coc(-c2cccc(F)c2)n1` (stereo unspecified) was 7%; that for `CS(=O)(=O)c1nccn1Cc1ccc(OC(F)F)cc1` was -0.627%.

For the molecule `COc1cccc(OC2CN(C(=O)C3CCCN(C(=O)N(C)C)C3)C2)c1` (stereo unspecified), the cytotoxicity at 10 µM came to 0.754%. With `Cc1ccc(CN2CCC[C@]3(C(=O)O)CN(c4ncccn4)C[C@@H]3C2)o1` the figure was -11.3%; with `Cc1nnc2n1CCN(Cc1csc(CC(=O)N(C)C)n1)C2`, -7.08%; with `CC(C)OCCCNC(=O)CS(=O)(=O)Cc1ccc(C(C)(C)C)cc1`, 4.92%. With `CCN(CC(=O)Nc1cc(Cl)ccc1C)C(=O)c1cnccn1` the figure was -0.12%; with `Cc1nc2c(c(N3CC=CC3)n1)CCN(c1ncccc1C(N)=O)CC2`, -10.2%. With `Cc1cc(N2CCCCC2)nc(N(CCO)CCO)c1C#N` the figure was -7.32%; with `O=C1Nc2ccccc2C12CCN(c1nccs1)CC2`, -0.449%. As to `O=S(=O)(Cc1ccccc1)NCC1CCN(c2cnccn2)CC1`, the cytotoxicity at 10 µM was found to be 14.4%. With `O=C(O)c1ccn(COc2c(Cl)cccc2Cl)n1` the figure was 8.71%. With `Cc1cccc(CN2CCCn3c(nnc3CN3CCCC3=O)C2)n1` the figure was 2.14%. With `CNS(=O)(=O)c1cccc(C(=O)N(C)Cc2ccsc2)c1` the figure was 4.04%. Regarding `c1cc(-c2c[nH]nc2C2CCCCC2)nc(N2CCCCCC2)n1`, the cytotoxicity at 10 µM is 8.07%.
